From paper PMC8458982 (The Journal of Biological Chemistry, 2021)
“And” between values parts separate entries of the source, which are not always exact repeats. Equal values may be shown once.

Assays:
[1] = biological target: T1, mouse TRPC6 (mTRPC6-WT) (Mus musculus, UniProt Q61143); assay: whole-cell patch-clamp, mTRPC6-WT expressed in HEK293 cells; format: cell-based
T1 sequence (Q61143 1-930): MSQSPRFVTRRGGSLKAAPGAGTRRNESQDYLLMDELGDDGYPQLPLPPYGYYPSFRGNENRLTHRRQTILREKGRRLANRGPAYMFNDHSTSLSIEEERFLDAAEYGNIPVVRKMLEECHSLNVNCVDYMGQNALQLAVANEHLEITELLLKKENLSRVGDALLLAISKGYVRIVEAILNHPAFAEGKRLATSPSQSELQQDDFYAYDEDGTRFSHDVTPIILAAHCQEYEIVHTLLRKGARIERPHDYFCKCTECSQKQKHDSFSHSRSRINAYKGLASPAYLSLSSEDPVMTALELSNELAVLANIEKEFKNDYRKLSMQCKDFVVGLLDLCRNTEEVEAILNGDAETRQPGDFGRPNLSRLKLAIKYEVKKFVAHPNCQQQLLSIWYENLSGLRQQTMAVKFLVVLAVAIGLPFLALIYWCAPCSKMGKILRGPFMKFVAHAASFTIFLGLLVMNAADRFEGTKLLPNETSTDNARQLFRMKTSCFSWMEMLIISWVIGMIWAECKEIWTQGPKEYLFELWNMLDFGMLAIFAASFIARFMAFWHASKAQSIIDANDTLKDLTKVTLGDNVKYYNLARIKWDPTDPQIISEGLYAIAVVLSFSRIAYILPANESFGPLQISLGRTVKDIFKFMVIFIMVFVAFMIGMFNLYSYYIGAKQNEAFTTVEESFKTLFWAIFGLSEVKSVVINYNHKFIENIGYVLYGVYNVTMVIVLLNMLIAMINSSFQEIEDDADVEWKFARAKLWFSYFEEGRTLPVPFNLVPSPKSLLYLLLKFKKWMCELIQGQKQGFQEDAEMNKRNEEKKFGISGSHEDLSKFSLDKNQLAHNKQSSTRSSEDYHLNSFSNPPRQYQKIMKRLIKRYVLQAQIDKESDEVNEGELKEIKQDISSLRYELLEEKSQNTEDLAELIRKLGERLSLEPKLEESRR
Summary of the method: (§1)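 Transiently transfected HEK293 cells expressing mouse or human TRPC6 WT, or sequence-verified mouse point mutants, recorded 24–48 h post-transfection. Conventional whole-cell clamp at −60 mV and 23 °C, gap-free; test compound applied by Y-tube. Pipette: CsCl/HEPES/BAPTA, 400 nM free Ca2+, pH 7.2. Bath: NaCl-based, 2 mM CaCl2, pH 7.4. EC50 from Hill fit of concentration–current data. Mutant screen used current ratios (10/5 μM or 3/1 μM). At least 3 transfection batches.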

[2] = biological target: mTRPC6 mutant ^mK675R (Mus musculus, UniProt Q61143, K675R); assay: whole-cell patch-clamp, mTRPC6 mutant K675R; format: cell-based
Summary of the method: as §1

[3] = biological target: mTRPC6 mutant ^mN701Q (Mus musculus, UniProt Q61143, N701Q); assay: whole-cell patch-clamp, mTRPC6 mutant N701Q; format: cell-based
Summary of the method: as §1

[4] = biological target: mTRPC6 mutant ^mF640W (Mus musculus, UniProt Q61143, F640W); assay: whole-cell patch-clamp, mTRPC6 mutant F640W; format: cell-based
Summary of the method: as §1

[5] = tested on: mTRPC6 mutant ^mV687L; assay: whole-cell patch-clamp, mTRPC6 mutant V687L; format: cell-based, mouse; settings: ^mV687L (S3 pocket)
Summary of the method: as §1

[6] = biological target: mTRPC6 mutant ^mL684V (Mus musculus, UniProt Q61143, L684V); assay: whole-cell patch-clamp, mTRPC6 mutant L684V; format: cell-based; settings: ^mL684V (S3 pocket)
Summary of the method: as §1

[7] = biological target: mTRPC6 mutant ^mW679A (Mus musculus, UniProt Q61143, W679A); assay: whole-cell patch-clamp, mTRPC6 mutant W679A; format: cell-based; settings: saturated agonist
Summary of the method: as §1

[8] = biological target: hTRPC6 mutant ^hY705W (Homo sapiens, UniProt Q9Y210, Y705W); assay: whole-cell patch-clamp, hTRPC6 mutant Y705W; format: cell-based
[9] = biological target: mTRPC6^N701Q (Mus musculus, UniProt Q61143, N701Q); assay: single-channel outside-out recording, mTRPC6 N701Q; format: cell-based; settings: 100 μM agonist, −60 mV
Summary of the method: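 Excised outside-out or inside-out patches (macro-patch or single-channel) from transfected HEK293 cells, 24–48 h post-transfection, 23 °C. Polished borosilicate pipettes of 8–12 MΩ; holding potential −60 mV. Same solutions as whole-cell recordings (CsCl-based internal, 400 nM free Ca2+, pH 7.2; NaCl-based external, pH 7.4). Sampled at 50 kHz, 2 kHz filter, low-pass 300 Hz; unitary current and conductance measured.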

mTRPC6 mutant ^mN701Q, sequence (Q61143 whole entry N701Q): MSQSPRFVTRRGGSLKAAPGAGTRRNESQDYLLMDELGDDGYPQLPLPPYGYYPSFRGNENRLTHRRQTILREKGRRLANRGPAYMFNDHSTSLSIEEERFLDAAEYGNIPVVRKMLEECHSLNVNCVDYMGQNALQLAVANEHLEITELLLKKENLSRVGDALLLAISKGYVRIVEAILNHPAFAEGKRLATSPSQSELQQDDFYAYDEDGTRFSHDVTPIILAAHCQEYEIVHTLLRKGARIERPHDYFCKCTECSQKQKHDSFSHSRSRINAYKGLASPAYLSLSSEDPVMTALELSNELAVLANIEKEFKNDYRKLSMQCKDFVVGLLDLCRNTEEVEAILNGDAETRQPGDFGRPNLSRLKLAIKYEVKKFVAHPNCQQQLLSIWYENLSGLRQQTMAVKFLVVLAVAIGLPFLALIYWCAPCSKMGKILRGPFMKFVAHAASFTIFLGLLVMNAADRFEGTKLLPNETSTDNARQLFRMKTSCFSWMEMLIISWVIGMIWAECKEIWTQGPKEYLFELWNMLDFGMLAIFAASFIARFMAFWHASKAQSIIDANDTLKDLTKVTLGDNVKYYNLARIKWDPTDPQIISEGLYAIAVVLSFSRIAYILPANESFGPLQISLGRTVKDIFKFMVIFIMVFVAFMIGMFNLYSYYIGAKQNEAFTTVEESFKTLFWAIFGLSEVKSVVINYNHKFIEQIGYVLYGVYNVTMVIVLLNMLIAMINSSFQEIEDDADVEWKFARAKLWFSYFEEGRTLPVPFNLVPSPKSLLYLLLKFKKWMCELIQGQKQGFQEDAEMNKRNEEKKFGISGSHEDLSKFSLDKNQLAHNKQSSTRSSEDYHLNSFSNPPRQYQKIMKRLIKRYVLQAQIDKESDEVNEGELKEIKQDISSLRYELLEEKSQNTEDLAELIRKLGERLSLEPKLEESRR
mTRPC6 mutant ^mK675R, sequence (Q61143 whole entry K675R): as the sequence (Q61143 whole entry N701Q) above, with K675R, Q701N counted along it
hTRPC6 mutant ^hY705W, sequence (Q9Y210 whole entry Y705W): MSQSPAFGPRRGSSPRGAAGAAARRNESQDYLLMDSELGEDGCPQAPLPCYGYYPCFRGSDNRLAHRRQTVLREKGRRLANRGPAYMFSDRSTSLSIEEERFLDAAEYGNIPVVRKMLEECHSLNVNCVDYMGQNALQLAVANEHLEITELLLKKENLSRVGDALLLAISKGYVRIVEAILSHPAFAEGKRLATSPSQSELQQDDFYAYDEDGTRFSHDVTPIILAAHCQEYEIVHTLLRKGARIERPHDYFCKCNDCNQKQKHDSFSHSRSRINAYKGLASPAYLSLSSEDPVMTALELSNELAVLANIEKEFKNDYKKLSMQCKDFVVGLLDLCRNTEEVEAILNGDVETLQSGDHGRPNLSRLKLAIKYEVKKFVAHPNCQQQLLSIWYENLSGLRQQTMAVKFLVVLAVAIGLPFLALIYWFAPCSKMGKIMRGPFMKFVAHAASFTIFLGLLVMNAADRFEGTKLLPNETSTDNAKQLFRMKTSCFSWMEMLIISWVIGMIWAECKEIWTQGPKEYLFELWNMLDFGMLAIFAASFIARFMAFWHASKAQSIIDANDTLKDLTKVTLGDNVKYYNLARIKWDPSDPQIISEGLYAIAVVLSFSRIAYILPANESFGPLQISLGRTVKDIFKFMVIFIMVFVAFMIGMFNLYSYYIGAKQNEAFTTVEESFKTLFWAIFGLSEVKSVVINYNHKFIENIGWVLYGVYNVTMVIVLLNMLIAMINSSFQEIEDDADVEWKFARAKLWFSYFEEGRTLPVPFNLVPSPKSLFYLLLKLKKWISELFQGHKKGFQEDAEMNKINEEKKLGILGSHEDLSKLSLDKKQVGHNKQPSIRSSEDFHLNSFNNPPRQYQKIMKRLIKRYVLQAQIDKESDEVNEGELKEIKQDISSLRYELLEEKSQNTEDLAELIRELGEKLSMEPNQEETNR
mTRPC6^N701Q, sequence (Q61143 whole entry N701Q): as the sequence (Q61143 whole entry N701Q) above
mTRPC6 mutant ^mL684V, sequence (Q61143 whole entry L684V): as the sequence (Q61143 whole entry N701Q) above, with L684V, Q701N counted along it
mTRPC6 mutant ^mF640W, sequence (Q61143 whole entry F640W): as the sequence (Q61143 whole entry N701Q) above, with F640W, Q701N counted along it
mTRPC6 mutant ^mW679A, sequence (Q61143 whole entry W679A): as the sequence (Q61143 whole entry N701Q) above, with W679A, Q701N counted along it

CCOC(=O)N1CCC(c2cc(O)n3nc(C)c(-c4ccc(F)cc4)c3n2)CC1 [M085, Ethyl 4-(3-(4-fluorophenyl)-7-hydroxy-2-methylpyrazolo[1,5-a]pyrimidin-5-yl)piperidine-1-carboxylate]
EC50 ([1]; EC50 of channel activation, mTRPC6-WT, whole-cell, −60 mV, Hill fit): ~5 µM and 3.8 µM
ratio of M085 activation current I10 μM/I5 μM ([1]; mTRPC6-WT): 1.65 ± 0.21
Imax (maximal current density) ([1]; mTRPC6-WT, 30 μM M085 (saturated)): 75.11 ± 14.20 pA/pF
effect of DTNB on agonist-mediated activation ([1]; mTRPC6-WT, DTNB covalent modification): no effect
saturation concentration ([1]; mTRPC6 activation): approximately 10 μM
EC50 [2]: 6.9 ± 2.36 µM
Imax (maximal current density) ([2]; ^mK675R, 100 μM agonist): 8.26 ± 0.62 pA/pF
EC50 [3]: 55.7 ± 15.2 µM
Imax (maximal current density) ([3]; ^mN701Q, 100 μM agonist): 2.11 ± 1.04 pA/pF
EC50 [4]: 0.84 ± 0.27 µM
ratio of M085 activation current I10 μM/I5 μM [5]: 1.13 ± 0.26
agonistic effect [6]: loss of agonistic effect
agonist-induced current [7]: disappearance
EC50 [8]: 35.3 ± 6.15 µM
unit current [9]: about 1.1 pA
